ERAP1 HTS inh – human ERAP1 aminopeptidase inhibitors, primary screen, biochemical, single point, plate reader; Endoplasmic reticulum aminopeptidase 1 (Homo sapiens), Q9NZ08; recombinant ERAP1, Leu-AMC fluorescence, 60 min; inhibition, % at 10.7 µM; actives 0.15% (n = 340,000); AID 652197, 2013;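 active means mean replicate inhibition of at least 30%, or all replicates individually reaching that 30% level; inactive means mean below 30% and not every replicate reaching it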
CaV13 ICDI inh – Disruptors of the CACNA1D IQ motif to Ca2+-dependent inactivation inhibitor domain association, primary screening, Förster resonance energy transfer in intact living …; AID 743397; HEK cells, CFP/YFP FRET ICDI-IQ, plate reader, 10 min; percent FRET-ratio fall versus neutral wells; inhibition, % at 12.3 µM; actives 0.098% (n = 340,000);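 active means mean replicate inhibition of at least 30% and at least 1% of replicates passing that level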
PvdQ inh – P. aeruginosa PvdQ acylase inhibitors, primary screen, biochemical, fluorescence, plate reader and imaging, single point; PvdQ acylase [Pseudomonas aeruginosa LESB58]; purified PvdQ acylase; inhibition, % at 10 µM; actives 0.063% (n = 340,000); in the data active means inhibition above about 30%, passing the limit was not always enough
XiGFP reactiv – activators of inactive X chromosome reactivation, primary screen, imaging, XiGFP fibroblasts, GFP high-content imaging, set 2. XiGFP mouse fibroblasts, % GFP-positive cells imaging, 3 d; cells co-treated with 5-aza-dC sensitizer; scaled so ellipticine positive control = 100%. activation, % at 7.58 µM. actives 0.055% (n = 360,000). AID 743238, 2013;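 active means mean normalized replicate activation at least 10% and every replicate at or above 10%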
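System: SV40-immortalized XiGFP fibroblast cells, line 68-5-11 / Incubation: 3-day compound exposure, then 15 min fixation at room temperature / Compound: single concentration per compound, delivered by pin transfer / Buffer or medium: DMEM plus 5-aza-dC sensitizer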
Numbers stand for hits; 0 = inactive; - = no result given; + = active, no number. Most compounds without a hit are left out; they make up all but 0.27% or so of the library.

SMILES	ERAP1 HTS inh	CaV13 ICDI inh	PvdQ inh	XiGFP reactiv
O=C(CCc1c[nH]c2ccccc12)OCC(=O)c1ccccc1	0	36	-	0
O=c1[nH]c2ccccc2nc1/C=C/c1ccccc1	0	+	0	0
CCN1CCc2c(sc(NC(=O)Nc3ccc(Cl)c(Cl)c3)c2C(N)=O)C1	0	59.3	0	104.6
CCCCCCCCCCCC1N=C(N)NC(CCCO)=C1C(=O)OC (stereo not given)	44.0	0	0	0
C[C@@H]1CN([C@H](C)CO)C(=O)c2cc(-c3cccc(F)c3)cnc2O[C@H]1CN(C)C(=O)C1CC1	-	-	-	0
CCOC(=O)N1CCN(c2nc3ccccn3c(=O)c2C=O)CC1	0	0	31.2	0
CC(=O)NC(CC(=O)NCCOc1ccccc1F)c1ccccc1 (stereo not given)	36	0	0	0
CCN1CCc2c(sc(NC(=O)c3ccc(S(=O)(=O)N(CC)c4ccccc4)cc3)c2C(N)=O)C1	0	0	0	72.8
Cc1ccc(S(=O)(=O)N2CCN(C(=O)COC(=O)c3ccccc3OC(F)F)CC2)c(C)c1	0	0	0	127.1
C[C@H]1CN(C)C(=O)Cc2cc(N(C)C)ccc2O[C@H]1CN(C)S(C)(=O)=O	-	-	-	0
COC(=O)c1ccc(C2C(C#N)=C(N)Oc3cc(O)ccc32)cc1 (stereo not given)	0	0	0	0
C[C@@H]1CCCCO[C@@H](CN(C)C(=O)Nc2ccc3c(c2)OCO3)[C@H](C)CN([C@@H](C)CO)C(=O)c2cc(NC(=O)Nc3ccccc3)ccc2O1	0	-	-	0
O=c1[nH]c2ccccc2nc1/C=C/c1ccc(O)cc1	0	0	0	0
CN1CCN(c2nc3ccccn3c(=O)c2C=O)CC1	-	-	0	-
CSC1=NSC2=NC(=O)/C(=C/c3coc4ccc(O)cc4c3=O)C(=N)N12	0	126	0	0
COCCN=C1N[C@@H](c2ccc(Br)cc2)C(C(=O)OC)=C(C)N1Cc1ccccc1	91	0	0	0
CC(C)C(=O)Nc1sc2c(c1C(N)=O)CCN(Cc1ccccc1)C2	0	+	0	0
COCCN=C1N[C@@H](c2ccccc2)C(C(=O)OC)=C(C)N1Cc1ccccc1	0	0	0	0
C[C@@H]1CC(=O)NCC/C=C\C[C@H](c2cccc(Cl)c2)NC1=O	-	-	-	0
C[C@H](CO)N1C[C@H](C)[C@@H](CN(C)Cc2ccc(C(=O)O)cc2)Oc2c(NC(=O)CCC(F)(F)F)cccc2C1=O	-	-	-	0
O=C(C[C@@H]1C=C[C@H](NC(=O)c2cccc(F)c2)[C@H](CO)O1)NCc1ccccc1	0	-	-	0
CCCNC(=O)N1CC2(C1)CN(C(=O)CC)[C@H](CO)c1c2c2ccc(OC)cc2n1C	0	-	-	0
C[C@@H](NC(=O)C[C@@H]1CC[C@@H](NS(=O)(=O)c2cccc(F)c2)[C@H](CO)O1)c1ccccc1	0	-	-	0
CCOC(=O)c1cc2c(=O)n3ccccc3nc2n(Cc2ccc(Cl)cc2)c1=N	0	+	0	0
C[N+]1(CC(O)c2ccccc2)CCCCCC1 (stereo not given)	43	0	0	0
SMILES	ERAP1 HTS inh	CaV13 ICDI inh	PvdQ inh	XiGFP reactiv
COc1ccc(C2C(C#N)=C(N)Oc3cc(O)ccc32)cc1Cl (stereo not given)	0	+	0	0
COc1ccc(/C=C/C(=O)OCCCN(C)C)cc1	0	0	0	0
Cc1noc(C)c1S(=O)(=O)N(CC(=O)N1CCCCCC1)c1ccc(C(C)C)cc1	-	50.5	0	0
Cc1ccccc1N1CCN(Cc2nc(Cc3ccccc3)no2)CC1	0	0	0	0
COc1ccc(/C=C/C(=O)c2ccoc2)cc1	0	0	40.0	-
COc1ccccc1-c1ccc2n(c1=O)C[C@@H]1[C@@H](CO)[C@H](C(=O)N[C@H](C)c3ccccc3)[C@H]2N1C	0	-	-	0
COc1ccccc1/C=C/C(=O)OCCCN(C)C	0	0	0	70.6
CCCCCCOC(=O)c1ccc(N)cc1	0	0	0	0
Cc1ccc(S(=O)c2ccc(C)cc2)cc1	-	0	79	-
Clc1cccc(CN2CCN(Cc3nc(CCc4ccccc4)no3)CC2)c1	0	+	0	0
COC(=O)c1noc(-c2ccc(OC)cc2)n1	-	0	71	-
